Data published in ChEMBL document CHEMBL3856274, “Sydnone Cycloaddition Route to Pyrazole-Based Analogs of Combretastatin A4” (J Med Chem, 2016).
Activity calls are given as the source filed them. The rule behind the calls is not given here.

Columns and labels:
HUVEC [1] = experiment: Growth inhibition of HUVEC after 72 hrs by crystal violet staining-based assay; assay type: functional; details: Homo sapiens
Summary of the method: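 HUVECs at 5 × 10^3/well on gelatin-coated plates were allowed to adhere for 24 h, then given a drug concentration series in EBM (≥8 wells per concentration) for 72 h at 37 °C. Cells were fixed in 3.7% formalin and stained with 1% crystal violet, which was solubilized in 10% acetic acid and read at A590 with background correction. % growth inhibition from ≥3 independent experiments was plotted against log concentration to give GI50.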

HUVEC [2] = experiment: Disruption of interphase microtubule in HUVEC assessed as change in cell shape and morphology at 250 nM preincubated for 30 mins followed by compound washout measured after 60 mins by DAPI staining-based immunofluorescence assay; details: Homo sapiens
Summary of the method: (§1)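 HUVECs on fibronectin-coated chamber slides were exposed to 250 nM drug or vehicle for 30 min at 37 °C. Cells were washed four times with serum-containing medium, incubated 30 min, washed again and incubated a further 30 min (60 min recovery). They were then fixed in 3.7% formalin, permeabilized with 0.1% Triton X-100, and stained for β-tubulin, F-actin (phalloidin) and DAPI.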

HUVEC [3] = experiment: Activation of ROCK in HUVEC assessed as phosphorylation of myosin light chain at 50 to 500 nM after 15 mins by Western blot method; assay type: cell-based; details: Homo sapiens
Summary of the method: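 HUVECs seeded on gelatin at 5 × 10^4 cells/well and grown 7 days without medium change. Drugs diluted in EBM from 20 mM DMSO stock and applied 15 min. Proteins extracted in LDS buffer. Western blot for dually phosphorylated MLC, with actin reprobe for loading. Band intensity given as fold-change over vehicle. Mean of 3-4 independent experiments ± SEM.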

HUVEC [4] = experiment: Disruption of interphase microtubule in HUVEC assessed as change in cell shape at 250 nM after 30 mins by DAPI staining-based immunofluorescence assay; details: Homo sapiens
Summary of the method: (§2)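 HUVECs (supplemented medium, 10% FCS final, used up to 5 passages) plated on fibronectin-coated chamber slides at 2.5 × 10^4 or 5 × 10^4 cells/well. Treated with drug (dilutions in EBM from 20 mM DMSO stock) or vehicle for 30 min. Then fixed in 3.7% formalin, permeabilized in 0.1% Triton X-100, and stained for β-tubulin (antibody), F-actin (phalloidin) and nuclei (DAPI).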

[5] = Toxicity in SCID mouse; assay type: organism-based; details: in vivo
HUVEC [6] = experiment: Induction of HUVEC monolayer permeability assessed as increase in passage of FITC-dextran through cell monolayer at 50 nM preincubated for 30 mins followed by compound washout and addition of FITC-dextran for 30 mins by fluorescence assay; assay type: functional, cell-based; details: Homo sapiens
Summary of the method: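 HUVECs seeded at 5 × 10^4 per fibronectin-coated 3 µm-pore insert and cultured 5 days to a confluent monolayer. Drug 50 nM for 30 min at 37 °C, then replaced with FITC-dextran (0.8 mg/mL) for 30 min. Lower-well fluorescence read at ex 488/em 525 and expressed as % of a cell-free insert. Mean of 3 independent experiments ± SEM.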

HUVEC [7] = experiment: Disruption of interphase microtubule in HUVEC assessed as formation of actin stress fiber at 250 nM preincubated for 30 mins followed by compound washout measured after 60 mins by DAPI staining-based immunofluorescence assay; assay type: cell-based; details: Homo sapiens; summary of the method: as §1
SW1222 = experiment: Induction of necrosis in human SW1222 cells xenografted in SCID mouse at 0.227 mmol/kg administered as single dose measured after 24 hrs by hematoxylin/eosin staining-based microscopic method; assay type: functional, cell-based
Summary of the method: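 SW1222 cells (5 × 10^6) injected s.c. into the rear dorsum of female SCID mice (8–12 weeks). Tumours treated at about 8 mm mean diameter with a single dose of 0.227 mmol/kg in […]/NaCl, 10 mL/kg. Tumours excised at 24 h. Necrosis scored on 5 µm H&E sections by Chalkley point counting.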

HUVEC [8] = experiment: Disruption of interphase microtubule in HUVEC assessed as change in cell morphology at 250 nM after 30 mins by DAPI staining-based immunofluorescence assay; details: Homo sapiens; summary of the method: as §2
HUVEC [9] = experiment: Disruption of interphase microtubule in HUVEC assessed as formation of actin stress fiber at 250 nM after 30 mins by phalloidin/DAPI staining-based immunofluorescence assay; assay type: cell-based; details: Homo sapiens
Summary of the method: (§3)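 HUVECs seeded on fibronectin-coated chamber slides. Drug diluted in EBM from 20 mM DMSO stock. Exposure 250 nM for 30 min or 1 µM for 90 min. Fixed in 3.7% formalin and permeabilised in 0.1% Triton X-100. Stained for β-tubulin by antibody, F-actin by phalloidin and nuclei by DAPI, then imaged by immunofluorescence.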

HUVEC [10] = experiment: Disruption of interphase microtubule in HUVEC assessed as formation of actin stress fiber at 1 uM after 90 mins by phalloidin/DAPI staining-based immunofluorescence assay; assay type: cell-based; details: Homo sapiens; summary of the method: as §3
HUVEC [11] = experiment: Disruption of interphase microtubule in HUVEC assessed as change in cell morphology at 1 uM after 90 mins by DAPI staining-based immunofluorescence assay; details: Homo sapiens; summary of the method: as §3

Compound `COc1ccc(-c2cn(C)nc2-c2cc(OC)c(OC)c(OC)c2)cc1O` has a GI50 (HUVEC [1]) of over 5000 nM.

For `COc1ccc(-c2[nH]ncc2-c2cc(OC)c(OC)c(OC)c2)cc1O`, the Activity (HUVEC [2]) was “Active”, the Activity (HUVEC [3]) was “Active” and the GI50 (HUVEC [1]) was 7 nM. For the same compound, the Activity (HUVEC [4]) was “Active”, the MTD [5] was over 162 mg/kg and the Activity (HUVEC [6]) was “Active”. For the same compound, the Activity (HUVEC [7]) was “Active”, the Activity (SW1222) was “Active” and the Activity (HUVEC [8]) was “Active”.

In the case of `COc1ccc(-c2cnn(C)c2-c2cc(OC)c(OC)c(OC)c2)cc1O`, the GI50 (HUVEC [1]) is reported as 68 nM.

`COc1ccc(-c2nn(C)cc2-c2cc(OC)c(OC)c(OC)c2)cc1O` gave a GI50 (HUVEC [1]) of 256 nM.

`COc1ccc(-c2cn[nH]c2-c2cc(OC)c(OC)c(OC)c2)cc1O` gave a GI50 (HUVEC [1]) of over 5000 nM.

For `COc1ccc(/C=C\c2cc(OC)c(OC)c(OC)c2)cc1OP(=O)(O)O` [FOSBRETABULIN DISODIUM], the Activity (HUVEC [3]) was “Active”, the GI50 (HUVEC [1]) was 8 nM and the Activity (HUVEC [9]) was “Active”. For the same compound, the Activity (HUVEC [6]) was “Active”, the Activity (SW1222) was “Active” and the Activity (HUVEC [8]) was “Active”.

For `COc1ccc(-c2cnn(Cc3ccccc3)c2-c2cc(OC)c(OC)c(OC)c2)cc1O`, the GI50 (HUVEC [1]) was over 2500 nM.

In the case of `COc1ccc(-c2ccnn2-c2cc(OC)c(OC)c(OC)c2)cc1O`, the GI50 (HUVEC [1]) is reported as 28 nM, the Activity (HUVEC [4]) is reported as “Active” and the Activity (HUVEC [8]) is reported as “Active”.

Work on `COc1ccc(-c2cn(Cc3ccccc3)nc2-c2cc(OC)c(OC)c(OC)c2)cc1O` yielded a GI50 (HUVEC [1]) of over 5000 nM.

For `COc1ccc(-n2nccc2-c2cc(OC)c(OC)c(OC)c2)cc1O`, the GI50 (HUVEC [1]) was over 750 nM.

For `COc1cc2c(c(OC)c1OC)-c1ccc(OC)c(=O)cc1[C@@H](NC(C)=O)CC2` [COLCHICINE], the Activity (HUVEC [10]) was “Active”, the GI50 (HUVEC [1]) was 25 nM and the Activity (HUVEC [11]) was “Active”.

With `COc1ccc(-c2c(-c3cc(OC)c(OC)c(OC)c3)cnn2Cc2ccccc2)cc1O` the GI50 (HUVEC [1]) was over 750 nM.

Compound `COc1ccc(-c2c(-c3cc(OC)c(OC)c(OC)c3)cnn2C)cc1O` has a GI50 (HUVEC [1]) of 118 nM.

`COc1ccc(-c2nn(Cc3ccccc3)cc2-c2cc(OC)c(OC)c(OC)c2)cc1O` showed a GI50 (HUVEC [1]) of over 2000 nM.
